Reference: ChEMBL document CHEMBL6153064, “Structure-based discovery of novel diarylpyrimidines as potent and selective Non-Nucleoside reverse transcriptase inhibitors: From CH(CN)-Biphenyl-Diarylpyrimidines to CNNH2-Biphenyl-Diarylpyrimidines” (Eur J Med Chem, 2025)

What was measured:
[1] = system: Human immunodeficiency virus 1; experiment: Antiviral activity against wild type HIV-1 IIIB infected in human MT4 cells […]; format: functional, organism-based; details: Human immunodeficiency virus 1, IIIB
[2] = Stability in human plasma assessed as parent compound remaining measured at 300 mins; format: ADME, cell-free; details: read-out: Stability
[3] = system: Human immunodeficiency virus 1; experiment: Antiviral activity against HIV-1 harboring L100I mutant infected in human MT4 cells […]; format: functional, organism-based; details: Human immunodeficiency virus 1, MT4
[4] = Metabolic stability in human microsomes assessed as intrinsic clearance; format: ADME, Microsome; details: read-out: CLH
Procedure, shortened: (§1)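 Incubation with human liver microsomes; half-life obtained from depletion fit (R² reported), intrinsic clearance expressed per mg microsomal protein (μL/min/mg) and scaled to liver (mL/min/kg).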

[5] = system: Human immunodeficiency virus 1; experiment: Antiviral activity against HIV-1 harboring E138K mutant infected in human MT4 cells […]; format: functional, organism-based; details: Human immunodeficiency virus 1, MT4
[6] = system: Human immunodeficiency virus 1; experiment: Antiviral activity against HIV-1 harboring Y188L mutant infected in human MT4 cells assessed as inhibition of virus-induced cytopathic effect by MTT assay; details: Human immunodeficiency virus 1, MT4
[7] = Acute toxicity in ICR mouse assessed as adverse symptoms at 2 g/Kg, po measured for 2 weeks; format: organism-based; details: in vivo, 2000 mg/kg, 336 h
Procedure, shortened: (§2)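 Healthy female and male ICR mice were given a single oral dose of 2 g/kg. Growth, death and toxic symptoms were followed over 2 weeks and compared with a control group.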

[8] = molecular target: Human immunodeficiency virus type 1 reverse transcriptase (Human immunodeficiency virus 1, UniProt Q72547); experiment: Inhibition of wild type HIV-1 Reverse transcriptase
[9] = Stability in human plasma assessed as parent compound remaining measured immediately; format: ADME, cell-free; details: read-out: Stability
[10] = Acute toxicity in ICR mouse assessed as spleen lesion at 2 g/Kg, po measured after 14 days; format: organism-based; details: in vivo, 2000 mg/kg, 336 h, time 14 day
Procedure, shortened: (§3)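 ICR mice, female and male, received one oral 2 g/kg dose. On day 14 after dosing they were dissected, and organs were examined by histopathology against a control group.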

[11] = Cytotoxicity against human MT4 cells by MTT assay; format: toxicity, cell-based
[12] = Acute toxicity in ICR mouse assessed as change in CREA level at 2 g/Kg, po measured after 14 days; format: organism-based; details: in vivo, 2000 mg/kg, 336 h, time 14 day
Procedure, shortened: (§4)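 ICR mice of both sexes received a single oral 2 g/kg dose. On day 14 after dosing, blood was examined for ALT, AST, CREA, UREA and CKMB and compared with control groups.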

[13] = Acute toxicity in ICR mouse assessed as change in CKMB level at 2 g/Kg, po measured after 14 days; format: organism-based; details: in vivo, 2000 mg/kg, 336 h, time 14 day; procedure, shortened: as §4
[14] = system: Human immunodeficiency virus 1; experiment: Potency index, ratio of Nevirapine EC50 to test compound EC50 for antiviral activity against HIV-1 harboring E138K mutant infected in human MT4 cells […]; format: functional
[15] = Acute toxicity in ICR mouse assessed as liver lesion at 2 g/Kg, po measured after 14 days; format: organism-based; details: in vivo, 2000 mg/kg, 336 h, time 14 day; procedure, shortened: as §3
[16] = system: Human immunodeficiency virus 1; experiment: Potency index, ratio of Efavirenz EC50 to test compound EC50 for antiviral activity against HIV-1 harboring K103N mutant infected in human MT4 cells […]; format: functional
[17] = system: Human immunodeficiency virus 1; experiment: Potency index, ratio of Efavirenz EC50 to test compound EC50 for antiviral activity against HIV-1 harboring Y188L mutant infected in human MT4 cells […]; format: functional
[18] = Selectivity index, ratio of CC50 for cytotoxicity against human MT4 cells to EC50 for antiviral activity against wild type HIV-1 IIIB infected in human MT4 cells; format: toxicity, cell-based; details: read-out: Ratio CC50/EC50
Procedure, shortened: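 Selectivity index calculated as CC50/EC50 ratio, both values from MTT viability readout in MT-4 cells, antiviral arm using wild-type HIV-1 IIIB.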

[19] = Acute toxicity in ICR mouse assessed as brain lesion at 2 g/Kg, po measured after 14 days; format: organism-based; details: in vivo, 2000 mg/kg, 336 h, time 14 day; procedure, shortened: as §3
[20] = system: Human immunodeficiency virus 1; experiment: Antiviral activity against HIV-1 harboring Y181C mutant infected in human MT4 cells […]; format: functional, organism-based; details: Human immunodeficiency virus 1, MT4
[21] = Stability in human plasma assessed as parent compound remaining measured at 30 mins; format: ADME, cell-free; details: read-out: Stability
[22] = system: Human immunodeficiency virus 1; experiment: Antiviral activity against HIV-1 harboring K103N mutant infected in human MT4 cells […]; format: functional, organism-based; details: Human immunodeficiency virus 1, MT4
[23] = Stability in human plasma assessed as parent compound remaining measured at 15 mins; format: ADME, cell-free; details: read-out: Stability
[24] = Acute toxicity in ICR mouse assessed as change in UREA level at 2 g/Kg, po measured after 14 days; format: organism-based; details: in vivo, 2000 mg/kg, 336 h, time 14 day; procedure, shortened: as §4
[25] = Stability in human plasma assessed as parent compound remaining measured at 120 mins; format: ADME, cell-free; details: read-out: Stability
[26] = Acute toxicity in ICR mouse at 2 g/Kg, po measured for 2 weeks; format: organism-based; details: in vivo, 2000 mg/kg, 336 h; procedure, shortened: as §2
[27] = Acute toxicity in ICR mouse assessed as […] kidney at 2 g/Kg, po measured after 14 days; format: organism-based; details: in vivo, 2000 mg/kg, 336 h, time 14 day; procedure, shortened: as §3
[28] = Stability in human plasma assessed as half life; format: ADME, cell-free
[29] = Metabolic stability in human liver microsomes assessed as half life; format: ADME, Microsome; procedure, shortened: as §1
[30] = Acute toxicity in ICR mouse assessed as lung lesion at 2 g/Kg, po measured after 14 days; format: organism-based; details: in vivo, 2000 mg/kg, 336 h, time 14 day; procedure, shortened: as §3
[31] = Acute toxicity in ICR mouse assessed as heart lesion at 2 g/Kg, po measured after 14 days; format: organism-based; details: in vivo, 2000 mg/kg, 336 h, time 14 day; procedure, shortened: as §3
[32] = Acute toxicity in ICR mouse assessed as change in ALT level at 2 g/Kg, po measured after 14 days; format: organism-based; details: in vivo, 2000 mg/kg, 336 h, time 14 day; procedure, shortened: as §4
[33] = Acute toxicity in ICR mouse assessed as change in AST level at 2 g/Kg, po measured after 14 days; format: organism-based; details: in vivo, 2000 mg/kg, 336 h, time 14 day; procedure, shortened: as §4
[34] = Stability in human plasma assessed as parent compound remaining measured at 60 mins; format: ADME, cell-free; details: read-out: Stability
[35] = Acute toxicity in ICR mouse assessed as animal death at 2 g/Kg, po measured for 2 weeks; format: organism-based; details: in vivo, 2000 mg/kg, 336 h; procedure, shortened: as §2

`COc1cc(-c2ccc(C#N)cc2)ccc1/C(=N\N)c1ccnc(Nc2ccc(C#N)cc2)n1` showed an EC50 [1] of 0.005 µM, a remaining at 5 h [2] of 94.7% and an EC50 [3] of 0.007 µM. It also gave a microsomal CLint [4] of 37 µL/min/mg, an EC50 [5] of 0.021 µM and an EC50 [6] of 0.148 µM. The Activity [7] was “Non-toxic”, the IC50 [8] was 0.081 µM and the remaining at 0 min [9] was 100%. The Activity [10] was “Non-toxic”, the CC50 [11] was 54 µM and the Activity [12] was “Non-toxic”. The Activity [13] was “Non-toxic”, the “Ratio EC50” value [14] was 7.5 and the Activity [15] was “Non-toxic”. For the same compound, the “Ratio EC50” value [16] was 8.6, the “Ratio EC50” value [17] was 2 and the selectivity ratio [18] was 11000. The Activity [19] was “Non-toxic”, the EC50 [20] was 0.022 µM and the remaining at 0.5 h [21] was 101%. The EC50 [22] was 0.01 µM, the remaining at 0.25 h [23] was 104% and the Activity [24] was “Non-toxic”. For the same compound, the remaining at 2 h [25] was 98.2%, the Activity [26] was “Non-toxic” and the Activity [27] was “Non-toxic”. For the same compound, the half-life [28] was > 300 min, the half-life [29] was 37.5 min and the Activity [30] was “Non-toxic”. The Activity [31] was “Non-toxic”, the Activity [32] was “Non-toxic” and the Activity [33] was “Non-toxic”. The remaining at 1 h [34] was 101% and the Activity [35] was “Non-toxic”.
